Assays:
[1] = Oral pharmacokinetics of curcumin in plasma of freely mobile rats; type: in vivo, Male Sprague-Dawley rats; settings: for AUC/dose: mean ± SEM, n = 4
Procedure, shortened: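 Male Sprague-Dawley rats (215 ± 10 g) had jugular catheters placed under pentobarbital (50 mg/kg ip) and were used freely moving one day later. They were dosed by gavage at 1 g/kg. Heparinized jugular blood was drawn from 15 to 480 min, and plasma was stored at −20°C. Samples were assayed by HPLC with an internal standard (425 nm; acetonitrile/10 mM phosphate pH 3.5). Noncompartmental analysis, n = 4.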

[2] = Cumulative excretion of curcumin in feces and urine; type: in vivo, Male Sprague-Dawley rats; settings: rat, oral, 1 g/kg; collected up to 72 hours
[3] = system: reverted rat gut sacs; assay: Ex vivo curcumin absorption using reverted rat gut sacs; type: in vitro ADME, Male Sprague-Dawley rats; settings: serosal fluid + sac tissue; 100 μg/mL, 60 minutes, 37°C; mean ± SE, n = 4
Procedure, shortened: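 Rats (210 ± 10 g) killed by i.p. urethane/α-chloralose overdose. Small intestine rinsed with 0.9% saline, split into duodenum, jejunum and ileum in 37°C TC-199 (pH 7.4), everted, and tied into ~2 cm medium-filled sacs. Sacs shaken at 37°C in TC-199 with added 100 μg/mL test compound or nanoformulation, 1 h. Serosal fluid and acetonitrile-homogenized tissue protein-precipitated with internal standard, then analysed by HPLC; amounts summed.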

[4] = male, Sprague-Dawley, rat, plasma, po, 1 g/kg

- AUC [1, 4]: 104 ng·h/mL
- Cmax [1, 4]: 28 ± 10 ng/mL
- Tmax [1, 4]: 45 min
- Time for which curcumin could be detected in plasma after oral ingestion ([1]; rat plasma, oral, 1 g/kg (b48 prints 1 mg/kg)): 6 h
- AUC/dose ([1]; rat plasma, oral, 1 g/kg): 0.0062 ± 0.003
- AUC/dose ([1]; rat plasma, oral, 1 g/kg, listed as curcumin alone): 0.0062
- Accumulated percentage of curcumin in urine [2]: ~0%
- Accumulated percentage of unabsorbed curcumin in feces [2]: ~90%
- Curcumin amount after incubation, duodenum [3]: 0.47 ± 0.04 µg
- Curcumin amount after incubation, ileum [3]: 0.85 ± 0.02 µg
- Curcumin amount after incubation, jejunum [3]: 1.01 ± 0.05 µg
SMILES: COc1cc(/C=C/C(=O)CC(=O)/C=C/c2ccc(O)c(OC)c2)ccc1O [Curcumin]

Source: publication PMC3384366 (International Journal of Nanomedicine, 2012)
